Test results from ChEMBL document CHEMBL4033657, “N-Aryl-N'-ethyleneaminothioureas effectively inhibit acetylcholinesterase 1 from disease-transmitting mosquitoes” (Eur J Med Chem, 2017).

Columns and labels:
Acetylcholinesterase [1] = molecular target: Acetylcholinesterase (Homo sapiens, UniProt P22303); assay: Inhibition of recombinant human AChE expressed in HEK293F cells using acetylthiocholine iodide as substrate measured over 60 secs by Ellman's method; design: species or system HEK293
Acetylcholinesterase [2] = molecular target: Acetylcholinesterase (Anopheles gambiae, UniProt Q869C3, G122S); assay: Inhibition of recombinant full length Anopheles gambiae AChE1 G122S mutant expressed in baculovirus-infected Sf9 insect cells using acetylthiocholine iodide as substrate measured over 60 secs by Ellman's method
[3] = Selectivity ratio of IC50 for recombinant human AChE expressed in HEK293F cells to IC50 for recombinant full length Anopheles gambiae AChE1 expressed in baculovirus-infected Sf9 insect cells
Method in brief: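 Ratio of the hAChE IC50 divided by the higher of the AgAChE1 or AaAChE1 IC50. Each IC50 came from an Ellman assay (1 mM acetylthiocholine, 0.2 mM DTNB, pH 7.4, 30 °C) with eight concentrations up to 1 mM, using 2-3 replicates.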

Acetylcholinesterase [4] = molecular target: Acetylcholinesterase (Anopheles gambiae, UniProt Q869C3); assay: (§1) Inhibition of recombinant full length Anopheles gambiae AChE1 expressed in baculovirus-infected Sf9 insect cells using acetylthiocholine iodide as substrate measured over 60 secs by Ellman's method
[5] = (§2) Inhibition of recombinant full length Aedes aegypti AChE1 expressed in baculovirus-infected Sf9 insect cells using acetylthiocholine iodide as substrate measured over 60 secs by Ellman's method
Method in brief: (§3)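 Secreted, non-purified recombinant enzyme in growth medium, tested as enzyme source. Ellman assay at 30 °C in 0.1 M phosphate buffer pH 7.4 with 0.2 mM DTNB and 1 mM acetylthiocholine iodide; A412 followed over 60 s. Compound (100 mM DMSO stock) tested at eight concentrations, maximum 1 mM. Activity set relative to eight uninhibited controls per plate; IC50 from three-parameter variable-slope fit; 2-3 independent replicates.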

Aedes aegypti [6] = assay: Inhibition of recombinant full length Aedes aegypti AChE1 expressed in baculovirus-infected Sf9 insect cells at 1 mM using acetylthiocholine iodide as substrate measured over 60 secs by Ellman's method; method in brief: as §3
Aedes aegypti [7] = assay: as §2; method in brief: as §3
[8] = molecular target: Acetylcholinesterase (Anopheles gambiae) (UniProt Q869C3); assay: Inhibition of recombinant full length Anopheles gambiae AChE1 expressed in baculovirus-infected Sf9 insect cells at 1 mM using acetylthiocholine iodide as substrate measured over 60 secs by Ellman's method; method in brief: as §3
[9] = molecular target: Acetylcholinesterase (Anopheles gambiae) (UniProt Q869C3); assay: as §1

| SMILES | IC50 (Acetylcholinesterase [1]) [µM] | IC50 (Acetylcholinesterase [2]) [µM] | Ratio IC50 [3] | IC50 (Acetylcholinesterase [4]) [µM] | IC50 [5] [µM] | inhibition (Aedes aegypti [6]) [%] | inhibition (Aedes aegypti [7]) | inhibition [8] [%] | inhibition [9] |
| --- | --- | --- | --- | --- | --- | --- | --- | --- | --- |
| COc1ccc(NC(S)=NCCN2CCOCC2)cc1 | > 200 | > 200 | > 18 | 11 | – | – | – | – | – |
| COc1ccc(NC(=S)NCCN2CCCCC2)cc1 | 120 | 94 | 4 | 29 | 28 | – | – | – | – |
| COc1ccc(NC(S)=NCCN2CCC(C)CC2)cc1 | > 200 | > 200 | – | > 200 | > 200 | – | – | – | – |
| COc1cc(NC(=S)NCCN2CCOCC2)ccc1Cl | > 200 | > 200 | – | > 200 | > 200 | – | – | – | – |
| S=C(NCCN1CCCCC1)Nc1cccc(Cl)c1 | 190 | 22 | 1 | 140 | 120 | – | – | – | – |
| COc1ccc(NC(=S)NCCN(C)C)cc1Cl | 46 | 17 | 3 | 18 | 16 | – | – | – | – |
| NS(=O)(=O)c1ccc(NC(=S)NCCN2CCCCC2)cc1 | 90 | 33 | 12 | 7.8 | 5.5 | 70 | Dose-dependent effect | 70 | Dose-dependent effect |
| COc1ccccc1NC(=S)NCCN1CCCCC1 | 32 | 66 | 1 | 29 | 22 | – | – | – | – |
| CC1CCN(CCNC(=S)Nc2cccc(Cl)c2)CC1 | > 200 | > 200 | – | > 200 | > 200 | – | – | – | – |
| COc1ccc(NC(S)=NCCN2CCC(C)CC2)cc1Cl | 12 | 24 | 13 | 0.96 | 0.63 | 90 | Dose-dependent effect | 90 | Dose-dependent effect |
